{"source": "ChEMBL document CHEMBL2440024", "about": "“Design, Synthesis, and Biological Evaluation of Novel Conformationally Constrained Inhibitors Targeting EGFR” (ACS Med Chem Lett, 2013)", "key": {"Mus musculus [1]": {"system": "Mus musculus", "assay": "Toxicity in nude mouse xenografted with human A431 cells assessed as weight loss at 200 mg/kg/day, po qd after 12 days", "assay_type": "organism-based, A-431", "design": "route oral", "details": "in vivo, 288 h", "method_in_brief": "(§1)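 A431 xenograft; dosing began once tumours reached 50–150 mm³. Mice randomized, n = 6/group, given test agent, gefitinib reference or vehicle by oral gavage once daily at 200 mg/kg/day. Body weight and tumour volume recorded twice weekly; mortality and weight loss noted over treatment (tumour mass read on days 0, 4, 7, 10, 12).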"}, "Mus musculus [2]": {"system": "Mus musculus", "assay": "Toxicity in nude mouse xenografted with human A431 cells assessed as mortality at 200 mg/kg/day, po qd after 12 days", "assay_type": "organism-based, A-431", "design": "route oral", "details": "in vivo, 288 h", "method_in_brief": "as §1"}, "[3]": {"system": "Epidermal growth factor receptor (Homo sapiens), P00533 [T790M]", "sequence (P00533 whole entry T790M)": "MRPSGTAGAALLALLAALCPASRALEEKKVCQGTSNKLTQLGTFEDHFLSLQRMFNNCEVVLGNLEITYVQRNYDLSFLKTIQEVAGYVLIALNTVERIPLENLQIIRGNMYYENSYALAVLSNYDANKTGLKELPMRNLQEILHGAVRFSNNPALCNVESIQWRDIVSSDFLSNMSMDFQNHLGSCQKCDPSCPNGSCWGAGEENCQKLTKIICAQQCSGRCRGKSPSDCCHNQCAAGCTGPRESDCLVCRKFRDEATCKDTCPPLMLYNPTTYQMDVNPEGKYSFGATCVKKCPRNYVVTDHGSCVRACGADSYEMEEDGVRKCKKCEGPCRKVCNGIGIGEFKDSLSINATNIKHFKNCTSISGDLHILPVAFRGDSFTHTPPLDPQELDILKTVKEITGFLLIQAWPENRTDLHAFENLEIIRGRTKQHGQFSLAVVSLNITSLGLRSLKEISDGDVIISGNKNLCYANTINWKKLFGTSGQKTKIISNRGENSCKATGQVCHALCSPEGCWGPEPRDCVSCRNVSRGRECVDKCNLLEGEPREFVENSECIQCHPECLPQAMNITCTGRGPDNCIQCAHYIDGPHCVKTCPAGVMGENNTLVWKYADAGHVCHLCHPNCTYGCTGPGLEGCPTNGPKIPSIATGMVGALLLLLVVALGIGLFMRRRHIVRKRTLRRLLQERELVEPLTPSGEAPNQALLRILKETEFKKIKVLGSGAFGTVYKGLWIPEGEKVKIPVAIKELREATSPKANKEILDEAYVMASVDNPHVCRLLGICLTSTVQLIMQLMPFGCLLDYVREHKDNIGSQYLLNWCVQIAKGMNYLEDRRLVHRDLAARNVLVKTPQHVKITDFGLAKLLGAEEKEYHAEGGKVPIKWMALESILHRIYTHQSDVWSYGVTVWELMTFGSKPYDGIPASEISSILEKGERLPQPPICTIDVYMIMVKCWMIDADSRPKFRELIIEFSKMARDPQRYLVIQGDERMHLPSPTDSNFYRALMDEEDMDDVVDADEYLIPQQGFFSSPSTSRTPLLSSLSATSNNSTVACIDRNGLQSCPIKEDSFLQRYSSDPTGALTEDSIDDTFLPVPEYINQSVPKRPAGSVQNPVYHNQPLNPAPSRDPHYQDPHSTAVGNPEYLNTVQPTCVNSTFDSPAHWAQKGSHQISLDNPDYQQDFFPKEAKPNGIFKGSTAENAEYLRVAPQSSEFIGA", "assay": "Inhibition of EGFR T790M mutant (unknown origin) incubated for 5 mins prior to ATP addition measured after 30 mins by HTRF method", "assay_type": "protein assay"}, "Cytochrome P450 3A4": {"biological_target": "Cytochrome P450 3A4 (Homo sapiens, UniProt P08684)", "sequence (P08684 whole entry)": "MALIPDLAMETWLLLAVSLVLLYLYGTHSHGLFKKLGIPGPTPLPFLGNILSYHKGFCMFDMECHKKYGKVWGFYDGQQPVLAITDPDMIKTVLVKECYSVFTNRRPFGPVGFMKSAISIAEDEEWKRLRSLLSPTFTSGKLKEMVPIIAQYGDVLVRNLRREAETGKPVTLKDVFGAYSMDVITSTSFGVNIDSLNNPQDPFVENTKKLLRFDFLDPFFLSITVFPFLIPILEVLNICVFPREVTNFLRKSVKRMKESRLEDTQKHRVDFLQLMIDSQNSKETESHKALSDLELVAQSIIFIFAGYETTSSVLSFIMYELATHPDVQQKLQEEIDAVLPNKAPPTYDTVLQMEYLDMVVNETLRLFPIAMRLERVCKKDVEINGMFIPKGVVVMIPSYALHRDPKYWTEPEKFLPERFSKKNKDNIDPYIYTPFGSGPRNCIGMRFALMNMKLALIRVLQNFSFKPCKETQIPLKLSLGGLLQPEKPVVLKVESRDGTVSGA", "assay": "Inhibition of human recombinant CYP3A4 after 20 mins by LC/MS/MS analysis", "assay_type": "ADME"}, "Cytochrome P450 2C9": {"biological_target": "Cytochrome P450 2C9 (Homo sapiens, UniProt P11712)", "sequence (P11712 whole entry)": "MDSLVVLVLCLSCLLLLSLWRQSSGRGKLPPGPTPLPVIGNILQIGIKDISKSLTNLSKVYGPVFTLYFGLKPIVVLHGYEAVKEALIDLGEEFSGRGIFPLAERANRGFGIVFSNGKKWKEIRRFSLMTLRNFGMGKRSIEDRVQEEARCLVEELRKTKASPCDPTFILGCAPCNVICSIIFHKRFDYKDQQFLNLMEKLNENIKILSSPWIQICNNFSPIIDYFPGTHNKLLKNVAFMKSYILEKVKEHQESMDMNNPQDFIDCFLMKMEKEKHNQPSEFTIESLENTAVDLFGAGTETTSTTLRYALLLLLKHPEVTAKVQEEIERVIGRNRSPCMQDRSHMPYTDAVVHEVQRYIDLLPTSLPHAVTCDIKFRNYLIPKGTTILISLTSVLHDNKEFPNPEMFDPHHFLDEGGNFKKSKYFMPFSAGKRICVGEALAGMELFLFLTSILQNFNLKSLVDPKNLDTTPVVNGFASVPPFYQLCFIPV", "assay": "Inhibition of human recombinant CYP2C9 after 20 mins by LC/MS/MS analysis", "assay_type": "ADME"}, "Cytochrome P450 2D6": {"biological_target": "Cytochrome P450 2D6 (Homo sapiens, UniProt P10635)", "sequence (P10635 whole entry)": "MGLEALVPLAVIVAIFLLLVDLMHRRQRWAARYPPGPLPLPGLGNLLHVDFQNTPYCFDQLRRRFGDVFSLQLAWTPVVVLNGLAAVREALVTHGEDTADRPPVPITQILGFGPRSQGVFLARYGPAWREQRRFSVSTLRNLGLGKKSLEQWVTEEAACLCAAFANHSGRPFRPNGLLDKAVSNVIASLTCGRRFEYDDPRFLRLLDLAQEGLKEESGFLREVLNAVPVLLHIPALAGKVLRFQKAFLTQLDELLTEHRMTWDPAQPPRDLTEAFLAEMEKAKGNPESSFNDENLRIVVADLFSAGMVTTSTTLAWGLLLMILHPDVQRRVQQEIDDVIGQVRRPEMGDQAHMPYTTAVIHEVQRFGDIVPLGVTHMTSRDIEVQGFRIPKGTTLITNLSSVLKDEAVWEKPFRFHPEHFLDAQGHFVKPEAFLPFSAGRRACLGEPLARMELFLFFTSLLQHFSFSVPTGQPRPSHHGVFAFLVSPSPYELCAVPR", "assay": "Inhibition of human recombinant CYP2D6 after 20 mins by LC/MS/MS analysis", "assay_type": "ADME"}, "Cytochrome P450 1A2": {"biological_target": "T1, Cytochrome P450 1A2 (Homo sapiens, UniProt P05177)", "T1 sequence (P05177 whole entry)": "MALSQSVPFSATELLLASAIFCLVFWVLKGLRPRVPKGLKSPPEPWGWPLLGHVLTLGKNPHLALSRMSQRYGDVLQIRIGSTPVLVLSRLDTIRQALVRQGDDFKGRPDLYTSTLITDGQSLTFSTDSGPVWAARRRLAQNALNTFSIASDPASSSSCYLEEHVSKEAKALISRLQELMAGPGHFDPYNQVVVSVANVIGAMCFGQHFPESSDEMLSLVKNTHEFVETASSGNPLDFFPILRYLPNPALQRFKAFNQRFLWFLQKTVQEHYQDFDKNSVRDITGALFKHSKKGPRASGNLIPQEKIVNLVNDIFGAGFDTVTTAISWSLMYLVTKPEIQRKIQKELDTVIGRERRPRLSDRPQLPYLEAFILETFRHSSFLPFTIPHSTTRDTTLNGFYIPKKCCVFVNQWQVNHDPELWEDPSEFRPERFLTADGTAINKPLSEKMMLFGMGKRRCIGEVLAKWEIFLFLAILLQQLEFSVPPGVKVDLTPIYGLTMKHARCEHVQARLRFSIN", "assay": "Inhibition of human recombinant CYP1A2 after 20 mins by LC/MS/MS analysis", "assay_type": "ADME"}, "K562": {"system": "K562", "assay": "Cytotoxicity against human K562 cells after 48 hrs by CellTiter-Glo assay", "assay_type": "functional, cell-based", "details": "K562, 48 h"}, "SW-620": {"system": "SW-620", "assay": "Cytotoxicity against human SW620 cells after 48 hrs by CellTiter-Glo assay", "assay_type": "functional, cell-based", "details": "SW-620, 48 h"}, "A549": {"system": "A549", "assay": "Cytotoxicity against human A549 cells after 48 hrs by CellTiter-Glo assay", "assay_type": "functional, cell-based", "details": "A549, 48 h"}, "A-431": {"system": "A-431", "assay": "animal or person", "assay_type": "functional, Homo sapiens", "details": "Mus musculus, A-431, 288 h, route oral, read-out: TGI"}, "Mus musculus [4]": {"system": "Mus musculus", "assay": "Oral bioavailability in BALB/c mouse at 10 mg/kg", "assay_type": "ADME, organism-based", "details": "in vivo", "method_in_brief": "(§2)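 Mice (12 per treatment group) received a single dose, either intravenously at 3 mg/kg or orally at 10 mg/kg. Plasma exposure was followed over 24 h to derive AUC(0–24 h) in μM·min, t1/2 and tmax in min, and Cmax in μM. Oral bioavailability (F%) was derived from the oral versus i.v. data.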"}, "[5]": {"assay": "Cmax in BALB/c mouse at 10 mg/kg, po", "assay_type": "ADME, organism-based", "design": "dose 10 mg/kg, route oral", "details": "in vivo", "method_in_brief": "as §2"}, "[6]": {"assay": "Cmax in BALB/c mouse at 3 mg/kg, iv", "assay_type": "ADME, organism-based", "design": "dose 3 mg/kg, route intravenous", "details": "in vivo", "method_in_brief": "as §2"}, "[7]": {"assay": "Tmax in BALB/c mouse at 10 mg/kg, po", "assay_type": "ADME, organism-based", "design": "dose 10 mg/kg, route oral", "details": "in vivo", "method_in_brief": "as §2"}, "[8]": {"assay": "Tmax in BALB/c mouse at 3 mg/kg, iv", "assay_type": "ADME, organism-based", "design": "dose 3 mg/kg, route intravenous", "details": "in vivo", "method_in_brief": "as §2"}, "[9]": {"assay": "Half life in BALB/c mouse at 10 mg/kg, po", "assay_type": "ADME, organism-based", "design": "dose 10 mg/kg, route oral", "details": "in vivo", "method_in_brief": "as §2"}, "Mus musculus [10]": {"system": "Mus musculus", "assay": "AUC (0 to 24 hrs) in BALB/c mouse at 10 mg/kg, po", "assay_type": "ADME, organism-based, Plasma", "design": "time < 24 hr, dose 10 mg/kg, route oral", "details": "in vivo", "method_in_brief": "as §2"}, "[11]": {"assay": "Half life in BALB/c mouse at 3 mg/kg, iv", "assay_type": "ADME, organism-based", "design": "dose 3 mg/kg, route intravenous", "details": "in vivo", "method_in_brief": "as §2"}, "Mus musculus [12]": {"system": "Mus musculus", "assay": "AUC (0 to 24 hrs) in BALB/c mouse at 3 mg/kg, iv", "assay_type": "ADME, organism-based, Plasma", "design": "time < 24 hr, dose 3 mg/kg, route intravenous", "details": "in vivo", "method_in_brief": "as §2"}, "[13]": {"biological_target": "Voltage-gated inwardly rectifying potassium channel KCNH2 (Homo sapiens, UniProt Q12809)", "sequence (Q12809 whole entry)": "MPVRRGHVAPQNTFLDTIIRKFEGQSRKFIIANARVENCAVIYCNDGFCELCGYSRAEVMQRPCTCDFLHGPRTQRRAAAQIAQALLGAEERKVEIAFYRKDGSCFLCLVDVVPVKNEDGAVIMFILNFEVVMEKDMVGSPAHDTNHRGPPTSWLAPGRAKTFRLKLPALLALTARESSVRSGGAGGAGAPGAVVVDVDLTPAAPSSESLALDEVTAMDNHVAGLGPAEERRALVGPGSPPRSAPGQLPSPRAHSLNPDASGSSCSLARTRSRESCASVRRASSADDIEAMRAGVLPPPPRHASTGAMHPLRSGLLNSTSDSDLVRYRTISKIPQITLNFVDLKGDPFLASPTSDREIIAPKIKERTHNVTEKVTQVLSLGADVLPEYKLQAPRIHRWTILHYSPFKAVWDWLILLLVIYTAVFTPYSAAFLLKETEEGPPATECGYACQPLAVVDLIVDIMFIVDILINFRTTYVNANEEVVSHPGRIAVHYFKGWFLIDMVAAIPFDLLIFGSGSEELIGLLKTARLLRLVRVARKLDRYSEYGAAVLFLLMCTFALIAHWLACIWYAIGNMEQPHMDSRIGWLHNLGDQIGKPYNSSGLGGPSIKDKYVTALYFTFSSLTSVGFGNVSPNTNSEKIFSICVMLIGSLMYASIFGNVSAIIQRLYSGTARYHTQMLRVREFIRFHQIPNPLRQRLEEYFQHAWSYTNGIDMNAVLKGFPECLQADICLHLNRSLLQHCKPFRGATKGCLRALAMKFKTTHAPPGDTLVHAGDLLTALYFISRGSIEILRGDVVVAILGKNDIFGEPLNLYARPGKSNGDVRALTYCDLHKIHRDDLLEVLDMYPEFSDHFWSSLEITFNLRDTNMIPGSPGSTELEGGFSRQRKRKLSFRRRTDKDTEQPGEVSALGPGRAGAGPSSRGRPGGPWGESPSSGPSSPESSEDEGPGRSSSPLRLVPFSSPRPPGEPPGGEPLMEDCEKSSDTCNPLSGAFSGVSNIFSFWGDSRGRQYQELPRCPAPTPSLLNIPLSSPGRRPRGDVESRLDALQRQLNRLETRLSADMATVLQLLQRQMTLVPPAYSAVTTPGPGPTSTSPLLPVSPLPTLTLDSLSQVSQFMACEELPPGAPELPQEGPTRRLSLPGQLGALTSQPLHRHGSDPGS", "assay": "Inhibition of human ERG channel by patch clamp assay"}, "[14]": {"biological_target": "T2, Epidermal growth factor receptor (Homo sapiens, UniProt P00533)", "T2 sequence (P00533 whole entry)": "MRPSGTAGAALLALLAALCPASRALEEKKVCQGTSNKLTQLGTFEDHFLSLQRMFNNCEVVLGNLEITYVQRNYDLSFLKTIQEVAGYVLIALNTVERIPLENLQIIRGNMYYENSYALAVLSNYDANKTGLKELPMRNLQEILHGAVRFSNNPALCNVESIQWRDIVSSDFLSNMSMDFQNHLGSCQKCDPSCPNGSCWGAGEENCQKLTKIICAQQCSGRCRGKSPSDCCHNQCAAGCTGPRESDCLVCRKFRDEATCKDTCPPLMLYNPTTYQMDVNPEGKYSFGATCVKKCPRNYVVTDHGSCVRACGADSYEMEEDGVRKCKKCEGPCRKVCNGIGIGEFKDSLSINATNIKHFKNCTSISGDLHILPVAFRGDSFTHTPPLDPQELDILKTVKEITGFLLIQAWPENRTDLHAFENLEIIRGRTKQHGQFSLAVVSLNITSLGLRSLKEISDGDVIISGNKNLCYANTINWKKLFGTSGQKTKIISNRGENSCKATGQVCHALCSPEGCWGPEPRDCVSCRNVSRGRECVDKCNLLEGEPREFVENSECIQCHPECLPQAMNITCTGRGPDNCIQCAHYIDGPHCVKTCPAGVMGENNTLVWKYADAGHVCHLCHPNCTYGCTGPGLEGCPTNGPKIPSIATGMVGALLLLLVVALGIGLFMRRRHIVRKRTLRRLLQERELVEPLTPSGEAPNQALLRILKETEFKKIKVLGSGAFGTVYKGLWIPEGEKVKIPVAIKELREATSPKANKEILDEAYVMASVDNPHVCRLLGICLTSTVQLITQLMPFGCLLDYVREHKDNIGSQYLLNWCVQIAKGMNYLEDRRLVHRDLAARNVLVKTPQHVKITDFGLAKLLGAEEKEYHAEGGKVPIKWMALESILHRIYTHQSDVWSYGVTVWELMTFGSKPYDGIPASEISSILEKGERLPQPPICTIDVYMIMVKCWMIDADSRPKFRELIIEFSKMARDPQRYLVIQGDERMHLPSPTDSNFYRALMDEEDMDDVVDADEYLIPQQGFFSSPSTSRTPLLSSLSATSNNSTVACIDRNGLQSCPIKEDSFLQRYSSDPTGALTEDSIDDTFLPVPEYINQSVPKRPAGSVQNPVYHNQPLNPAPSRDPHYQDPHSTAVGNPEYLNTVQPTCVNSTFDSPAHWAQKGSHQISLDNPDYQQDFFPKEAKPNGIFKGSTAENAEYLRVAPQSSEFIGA", "details": "A-431, at 1 µM"}, "[15]": {"biological_target": "T2, Epidermal growth factor receptor", "assay": "Ratio of IC50 for wild type EGFR in human A431 cells to IC50 for wild type EGFR (unknown origin)", "assay_type": "cell-based", "details": "A-431"}, "[16]": {"biological_target": "T2, Epidermal growth factor receptor", "assay": "Inhibition of wild type EGFR (unknown origin) incubated for 5 mins prior to ATP addition measured after 30 mins by HTRF method"}}, "note": "Calls of active or inactive are those of the source. The calls are words filed in the database; no cut-off is given here."}
{"smiles": "COc1cc2ncnc(Nc3ccc(F)c(Cl)c3)c2cc1OCCCN1CCOCC1", "note": "[GEFITINIB]", "values": [{"measurement": "Activity", "setting": "Mus musculus [1]", "value": "Non-toxic"}, {"measurement": "Activity", "setting": "Mus musculus [2]", "value": "Non-toxic"}]}
{"smiles": "CN(C)C/C=C/C(=O)N1CCOc2cc3ncnc(Nc4ccc(OCc5cccc(F)c5)c(Cl)c4)c3cc21", "values": [{"measurement": "inhibition", "setting": "[3]", "value": "Active"}, {"measurement": "IC50", "setting": "Cytochrome P450 3A4", "value": "> 10", "unit": "µM"}, {"measurement": "IC50", "setting": "Cytochrome P450 2C9", "value": "> 10", "unit": "µM"}, {"measurement": "IC50", "setting": "Cytochrome P450 2D6", "value": "> 10", "unit": "µM"}, {"measurement": "IC50", "setting": "Cytochrome P450 1A2", "value": "> 10", "unit": "µM"}, {"measurement": "IC50", "setting": "K562", "value": "> 10", "unit": "µM"}, {"measurement": "IC50", "setting": "SW-620", "value": 6.2, "unit": "µM"}, {"measurement": "IC50", "setting": "A549", "value": "> 10", "unit": "µM"}]}
{"smiles": "CN(C)C/C=C/C(=O)N1CCOc2cc3ncnc(Nc4ccc(F)c(Cl)c4)c3cc21", "values": [{"measurement": "inhibition", "setting": "[3]", "value": "Active"}, {"measurement": "Activity", "setting": "Mus musculus [1]", "value": "Non-toxic"}, {"measurement": "Activity", "setting": "Mus musculus [2]", "value": "Non-toxic"}, {"measurement": "inhibition in vivo at 200 mg/kg/day", "setting": "A-431", "value": 66.8, "unit": "%"}, {"measurement": "F", "setting": "Mus musculus [4]", "value": 26.1, "unit": "%"}, {"measurement": "Cmax", "setting": "[5]", "value": 360, "unit": "nM"}, {"measurement": "Cmax", "setting": "[6]", "value": 290, "unit": "nM"}, {"measurement": "Tmax", "setting": "[7]", "value": 0.75, "unit": "h"}, {"measurement": "Tmax", "setting": "[8]", "value": 2, "unit": "min"}, {"measurement": "half-life", "setting": "[9]", "value": 9.13, "unit": "h"}, {"measurement": "AUC", "setting": "Mus musculus [10]", "value": 133, "unit": "µM·min"}, {"measurement": "half-life", "setting": "[11]", "value": 12.7, "unit": "h"}, {"measurement": "AUC", "setting": "Mus musculus [12]", "value": 25.4, "unit": "µM·min"}, {"measurement": "IC50", "setting": "Cytochrome P450 3A4", "value": "> 10", "unit": "µM"}, {"measurement": "IC50", "setting": "Cytochrome P450 2C9", "value": "> 10", "unit": "µM"}, {"measurement": "IC50", "setting": "Cytochrome P450 2D6", "value": "> 10", "unit": "µM"}, {"measurement": "IC50", "setting": "Cytochrome P450 1A2", "value": "> 10", "unit": "µM"}, {"measurement": "IC50", "setting": "K562", "value": "> 10", "unit": "µM"}, {"measurement": "IC50", "setting": "[13]", "value": "> 10", "unit": "µM"}, {"measurement": "IC50", "setting": "SW-620", "value": 25.4, "unit": "µM"}, {"measurement": "IC50", "setting": "A549", "value": "> 10", "unit": "µM"}, {"measurement": "inhibition", "setting": "[14]", "value": "Active"}]}
{"smiles": "Fc1ccc(Nc2ncnc3cc4c(cc23)NCCO4)cc1Cl", "values": [{"measurement": "Ratio IC50", "setting": "[15]", "value": 20000}, {"measurement": "IC50", "setting": "[16]", "value": 0.00129, "unit": "µM"}]}
